Results as given in ChEMBL document CHEMBL1125812, “Synthesis of two cyclopentenyl-3-deazapyrimidine carbocyclic nucleosides related to cytidine and uridine” (1991).

How the values were obtained:
Format in all cases: functional
Details in all cases: Mus musculus
L1210 [1] = assay: Compound was evaluated for the ability to inhibit L1210 tumor cell growth a concentration of 1000 uM
In short: (§1)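 L1210 cells seeded at 0.15 × 10^5 cells/mL in Fisher's medium with 10% heat-inactivated horse serum. Drug exposure was continuous for 48 h, and cell number was counted with a Coulter counter. Percent inhibition was calculated relative to untreated control cultures, which reached 4.5 × 10^5 cells/mL.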

L1210 [2] = assay: Compound was evaluated for the ability to inhibit L1210 tumor cell growth a concentration of 100 uM; in short: as §1
L1210 [3] = assay: Compound was evaluated for the ability to inhibit L1210 tumor cell growth a concentration of 10 uM; in short: as §1
L1210 [4] = assay: Compound was evaluated for the ability to inhibit L1210 tumor cell growth a concentration of 1 uM; in short: as §1

Structure (SMILES)	inhibition at 1000 µM (L1210 [1])	inhibition at 100 µM (L1210 [2])	inhibition at 10 µM (L1210 [3])	inhibition at 1 µM (L1210 [4])
O=c1cc(O)ccn1[C@@H]1C=C(CO)[C@@H](O)[C@H]1O	75%	66%	45%	8%
Nc1ccn([C@@H]2C=C(CO)[C@@H](O)[C@H]2O)c(=O)n1	–	93%	93%	93%
Nc1ccn([C@@H]2C=C(CO)[C@@H](O)[C@H]2O)c(=O)c1	15%	0%	0%	0%
